Active and inactive are the calls of the source.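 How the source made its calls, unless noted: active means calcium signal cut by more than 3 SD below the full-agonist control yet still positive, in both repeats and the earlier primary screen; inactive means the rest.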
Molecular target: Short transient receptor potential channel 4 (Mus musculus) (UniProt Q9QUQ5)
Assay: inhibitors of mouse TRPC4 channel, confirmation, cell-based, Fluo4, HEK293 TRPC4beta/mu-opioid (AID 2636)
Conditions: DAMGO, Fluo4 calcium flux, at 10 µM
Method in brief: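 Assay system: HEK293 cells stably co-expressing mouse TRPC4beta and mu-opioid receptor / Also added: DAMGO agonist, submaximal followed by maximal addition / Compound dosing: single final compound concentration of 10 µM / Times: compound pre-incubation 110 s before DAMGO / Detection: Fluo4 calcium flux fluorescence, kinetic read / Replicates: duplicate wells for each compound, averaged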

Short transient receptor potential channel 4 (Mus musculus), sequence (Q9QUQ5 whole entry, looked up): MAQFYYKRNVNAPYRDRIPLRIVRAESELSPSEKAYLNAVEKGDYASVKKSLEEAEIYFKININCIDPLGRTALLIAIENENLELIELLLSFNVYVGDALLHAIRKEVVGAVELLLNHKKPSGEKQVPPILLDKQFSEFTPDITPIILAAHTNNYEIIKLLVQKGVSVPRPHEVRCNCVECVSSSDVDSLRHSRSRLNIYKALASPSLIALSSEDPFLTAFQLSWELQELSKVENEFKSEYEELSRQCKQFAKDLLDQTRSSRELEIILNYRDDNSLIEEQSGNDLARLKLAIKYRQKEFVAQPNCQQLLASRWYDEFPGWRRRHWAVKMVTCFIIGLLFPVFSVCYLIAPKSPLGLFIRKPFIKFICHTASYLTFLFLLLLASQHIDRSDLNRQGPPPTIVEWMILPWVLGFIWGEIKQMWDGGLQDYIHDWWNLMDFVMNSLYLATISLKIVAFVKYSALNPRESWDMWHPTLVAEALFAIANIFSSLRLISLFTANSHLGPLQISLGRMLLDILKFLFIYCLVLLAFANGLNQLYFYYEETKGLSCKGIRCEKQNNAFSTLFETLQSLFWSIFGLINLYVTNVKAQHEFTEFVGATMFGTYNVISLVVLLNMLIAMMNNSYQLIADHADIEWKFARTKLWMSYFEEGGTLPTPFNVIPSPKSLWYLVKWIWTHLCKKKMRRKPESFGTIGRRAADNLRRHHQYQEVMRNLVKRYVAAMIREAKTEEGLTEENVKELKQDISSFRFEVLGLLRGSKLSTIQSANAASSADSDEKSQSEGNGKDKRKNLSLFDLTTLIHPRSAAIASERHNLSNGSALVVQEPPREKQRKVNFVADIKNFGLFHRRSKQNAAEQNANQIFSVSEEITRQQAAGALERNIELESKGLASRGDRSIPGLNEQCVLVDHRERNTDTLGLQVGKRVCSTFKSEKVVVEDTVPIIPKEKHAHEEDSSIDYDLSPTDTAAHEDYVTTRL

outcome, inactive:
CN1CCC(CNC(=O)Nc2ccccc2)(c2ccccc2)CC1
Cc1ccc(C)c(OCCCCCn2ccnc2)c1
CN(C)C(CNC(=O)c1ccc2ccccc2n1)c1ccccc1 (stereo not given)
CCn1cc(CN2CCC(n3nccc3NC(=O)CCOc3ccccc3)CC2)cn1
CCOC(=O)C1(CCOc2ccccc2)CCN(Cc2cnc(C)s2)CC1
CCN1CCN(c2ccc(S(=O)(=O)N3CCOCC3)cc2NC(=O)C(C)Oc2cccc(Cl)c2)CC1 (stereo not given)
CN(CCc1nc2ccc(Cl)cc2[nH]1)Cc1nc(CC2CC2)no1
COc1ccccc1CCC(=O)Nc1cc(S(=O)(=O)N2CCCCC2)ccc1N1CCN(C)CC1
CCCCC(=O)NNC(=S)NC(=O)c1ccc(C)cc1
Cc1ccc(C2N(c3ccc(Cl)c(Cl)c3)C(=O)C3CCCN32)o1 (stereo not given)
COc1ccccc1N1CCN(C(c2cccs2)C(C)NC(=O)c2cccs2)CC1 (stereo not given)
O=C(Nc1nnc(-c2ccccc2Cl)o1)c1nc2ccccc2s1
CCOC(=O)C1(CC2CCCCO2)CCN(Cc2c(C)cc(C)cc2-n2cccn2)CC1 (stereo not given)
Cc1ccccc1OCC(=O)NNC(=S)NC(=O)c1ccco1
Cc1ccc(C2(O)CN(c3ccccc3C)C3=[N+]2CCS3)cc1 (stereo not given)
Cc1ccccc1C(=O)NNC(=S)NC(=O)c1ccccc1
Cc1ccc(C(=O)NC(=S)NNC(=O)c2ccccc2)cc1
Fc1ccc(-c2nnc(CN3CCN(c4ncc(C(F)(F)F)cc4Cl)CC3)o2)cc1
CNCCCOc1ccc2c(c1)CCC2
CCN(CCCNS(=O)(=O)c1cc(-c2cc(C)no2)ccc1C)Cc1ccccc1
CCOC(=O)c1oc2ccc(OC)cc2c1NC(=O)CN1CCN(C)CC1
COc1ccc(C(CNC(=O)c2cc(SC)ccc2Cl)N(C)C)cc1 (stereo not given)
O=C(NCCc1ccccn1)C(F)(F)C(F)(F)C(F)(F)C(F)(F)C(F)(F)C(F)F
CCCCCSc1nnc2c(n1)OC(c1cccn1C)N(C(C)=O)c1ccccc1-2 (stereo not given)
COc1ccc(-c2cc(C#N)nc(N3CCNCC3)n2)cc1
Cc1ccccc1NC(=S)NCCc1ccccn1
Cn1c(CN2CCN(c3cccc(Cl)c3)CC2)nc2ccccc21
O=C(Cn1c(-c2ccccc2)c[n+]2ccsc12)c1ccc(Br)cc1
CCn1c(N2CCN(Cc3ccc([N+](=O)[O-])cc3)CC2)nc2ccccc21
CN(C)C(CNC(=S)Nc1ccc(F)cc1)c1cccnc1 (stereo not given)
COc1ccc(C(=O)NC(=S)NNC(=O)c2c(-c3ccccc3)noc2C)cc1OC
CC1CC(C)CN(CCCNC(=O)COc2cc(=O)n(C)c3ccccc23)C1 (stereo not given)
CN(C)CCCN(C(=O)c1ccc(C(=O)c2ccccc2)cc1)c1nc2ccc(F)cc2s1
CCCCN(CC)CCNC(=O)c1cc2cc3ccc(Cl)cc3nc2o1
COc1ccc(C(=O)NC(=S)NNC(=O)CCc2ccccc2)cc1
CCN(CC)CCSc1nc2ccc(OC)cc2[nH]1
Cc1ccc(C)c(OCCCCn2ccnc2)c1
Cc1nc(/N=C(\N)NC(=O)NC2CCCCC2)nc2ccccc12
COC(=O)[C@@]1(Cc2ccc(F)cc2)[C@H]2c3cc(C(=O)N(C)C)n(CCc4ccccn4)c3C[C@H]2CN1C(=O)c1ccccc1
O=C(CNS(=O)(=O)c1ccc2ccccc2c1)NCCc1ccccn1

Molecular target: Short transient receptor potential channel 4 (Mus musculus) (UniProt Q9QUQ5)
Assay: inhibitors of mouse TRPC4 channel, confirmation, cell-based, second round, Fluo4, HEK293 TRPC4beta/mu-opioid, 1 µM (AID 2637;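 active means calcium signal ratio cut to more than 3 SD under the fully stimulated control mean yet still positive, in both repeats and the primary screen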)
Conditions: Fluo4 calcium flux, DAMGO, at 1 µM
Method in brief: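 Test system: HEK293 stable line co-expressing TRPC4beta and mu-opioid receptor | Probe or stimulus: Sequential submaximal then maximal DAMGO stimulation | Dosing: 1 µM single point | Timing: Fluo4 loading 45 min at room temperature, compound 110 s | Signal: Fluo4 calcium fluorescence, kinetic real-time read after baseline | Controls: ECmax and compound-free wells | Repeats: Duplicates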

outcome, inactive:
CN1CCC(CNC(=O)Nc2ccccc2)(c2ccccc2)CC1
Cc1ccc(C)c(OCCCCCn2ccnc2)c1
CN(C)C(CNC(=O)c1ccc2ccccc2n1)c1ccccc1 (stereo not given)
CCn1cc(CN2CCC(n3nccc3NC(=O)CCOc3ccccc3)CC2)cn1
CCOC(=O)C1(CCOc2ccccc2)CCN(Cc2cnc(C)s2)CC1
CCN1CCN(c2ccc(S(=O)(=O)N3CCOCC3)cc2NC(=O)C(C)Oc2cccc(Cl)c2)CC1 (stereo not given)
CN(CCc1nc2ccc(Cl)cc2[nH]1)Cc1nc(CC2CC2)no1
COc1ccccc1CCC(=O)Nc1cc(S(=O)(=O)N2CCCCC2)ccc1N1CCN(C)CC1
CCCCC(=O)NNC(=S)NC(=O)c1ccc(C)cc1
Cc1ccc(C2N(c3ccc(Cl)c(Cl)c3)C(=O)C3CCCN32)o1 (stereo not given)
COc1ccccc1N1CCN(C(c2cccs2)C(C)NC(=O)c2cccs2)CC1 (stereo not given)
O=C(Nc1nnc(-c2ccccc2Cl)o1)c1nc2ccccc2s1
CCOC(=O)C1(CC2CCCCO2)CCN(Cc2c(C)cc(C)cc2-n2cccn2)CC1 (stereo not given)
Cc1ccccc1OCC(=O)NNC(=S)NC(=O)c1ccco1
Cc1ccc(C2(O)CN(c3ccccc3C)C3=[N+]2CCS3)cc1 (stereo not given)
Cc1ccccc1C(=O)NNC(=S)NC(=O)c1ccccc1
Cc1ccc(C(=O)NC(=S)NNC(=O)c2ccccc2)cc1
Fc1ccc(-c2nnc(CN3CCN(c4ncc(C(F)(F)F)cc4Cl)CC3)o2)cc1
CNCCCOc1ccc2c(c1)CCC2
CCN(CCCNS(=O)(=O)c1cc(-c2cc(C)no2)ccc1C)Cc1ccccc1
CCOC(=O)c1oc2ccc(OC)cc2c1NC(=O)CN1CCN(C)CC1
COc1ccc(C(CNC(=O)c2cc(SC)ccc2Cl)N(C)C)cc1 (stereo not given)
O=C(NCCc1ccccn1)C(F)(F)C(F)(F)C(F)(F)C(F)(F)C(F)(F)C(F)F
CCCCCSc1nnc2c(n1)OC(c1cccn1C)N(C(C)=O)c1ccccc1-2 (stereo not given)
COc1ccc(-c2cc(C#N)nc(N3CCNCC3)n2)cc1
Cc1ccccc1NC(=S)NCCc1ccccn1
Cn1c(CN2CCN(c3cccc(Cl)c3)CC2)nc2ccccc21
O=C(Cn1c(-c2ccccc2)c[n+]2ccsc12)c1ccc(Br)cc1
CCn1c(N2CCN(Cc3ccc([N+](=O)[O-])cc3)CC2)nc2ccccc21
CN(C)C(CNC(=S)Nc1ccc(F)cc1)c1cccnc1 (stereo not given)
COc1ccc(C(=O)NC(=S)NNC(=O)c2c(-c3ccccc3)noc2C)cc1OC
CC1CC(C)CN(CCCNC(=O)COc2cc(=O)n(C)c3ccccc23)C1 (stereo not given)
CN(C)CCCN(C(=O)c1ccc(C(=O)c2ccccc2)cc1)c1nc2ccc(F)cc2s1
CCCCN(CC)CCNC(=O)c1cc2cc3ccc(Cl)cc3nc2o1
COc1ccc(C(=O)NC(=S)NNC(=O)CCc2ccccc2)cc1
CCN(CC)CCSc1nc2ccc(OC)cc2[nH]1
Cc1ccc(C)c(OCCCCn2ccnc2)c1
Cc1nc(/N=C(\N)NC(=O)NC2CCCCC2)nc2ccccc12
COC(=O)[C@@]1(Cc2ccc(F)cc2)[C@H]2c3cc(C(=O)N(C)C)n(CCc4ccccn4)c3C[C@H]2CN1C(=O)c1ccccc1
O=C(CNS(=O)(=O)c1ccc2ccccc2c1)NCCc1ccccn1

Source: PubChem BioAssay
